In ChEMBL document CHEMBL3393023, “Benzimidazole-containing HCV NS5A inhibitors: effect of 4-substituted pyrrolidines in balancing genotype 1a and 1b potency” (Bioorg Med Chem Lett, 2015):

How the values were obtained:
Hepatitis C virus [1] = test: Selectivity index, ratio of EC50 for HCV genotype 1a expressing NS5A Y93H mutant to EC50 for HCV genotype 1a expressing wild type NS5A; type: functional, Hepacivirus hominis, subtype 1a
How it was run: (§1)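 Recombinant HCV replicon cell lines carrying the single NS5A substitution were tested, with the matching wild-type replicon as reference. The value is the fold shift of activity against the mutant relative to wild-type activity.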

Cytochrome P450 1A2 = biological target: T1, Cytochrome P450 1A2 (Homo sapiens, UniProt P05177); test: Inhibition of CYP1A2 (unknown origin); type: ADME
T1 sequence (P05177 whole entry): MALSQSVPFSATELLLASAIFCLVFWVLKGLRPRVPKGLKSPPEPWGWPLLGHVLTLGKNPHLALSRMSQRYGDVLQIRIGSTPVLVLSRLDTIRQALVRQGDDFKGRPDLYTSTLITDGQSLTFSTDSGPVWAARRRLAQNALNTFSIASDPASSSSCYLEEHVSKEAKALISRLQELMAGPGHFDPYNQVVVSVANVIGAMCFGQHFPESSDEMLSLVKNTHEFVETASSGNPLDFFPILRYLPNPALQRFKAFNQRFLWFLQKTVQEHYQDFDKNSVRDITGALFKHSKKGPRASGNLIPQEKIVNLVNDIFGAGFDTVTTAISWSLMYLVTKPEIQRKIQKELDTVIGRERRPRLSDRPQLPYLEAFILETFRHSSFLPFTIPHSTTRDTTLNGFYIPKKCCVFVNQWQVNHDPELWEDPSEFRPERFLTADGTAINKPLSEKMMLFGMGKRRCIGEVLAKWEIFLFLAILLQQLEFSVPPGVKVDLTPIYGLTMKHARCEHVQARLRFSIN

[2] = Half life in iv dosed rat; type: ADME, organism-based; details: in vivo
Cytochrome P450 3A4 = Cytochrome P450 3A4 (Homo sapiens, UniProt P08684); test: Inhibition of CYP3A4 (unknown origin); type: ADME
Sequence of Cytochrome P450 3A4 (P08684 whole entry): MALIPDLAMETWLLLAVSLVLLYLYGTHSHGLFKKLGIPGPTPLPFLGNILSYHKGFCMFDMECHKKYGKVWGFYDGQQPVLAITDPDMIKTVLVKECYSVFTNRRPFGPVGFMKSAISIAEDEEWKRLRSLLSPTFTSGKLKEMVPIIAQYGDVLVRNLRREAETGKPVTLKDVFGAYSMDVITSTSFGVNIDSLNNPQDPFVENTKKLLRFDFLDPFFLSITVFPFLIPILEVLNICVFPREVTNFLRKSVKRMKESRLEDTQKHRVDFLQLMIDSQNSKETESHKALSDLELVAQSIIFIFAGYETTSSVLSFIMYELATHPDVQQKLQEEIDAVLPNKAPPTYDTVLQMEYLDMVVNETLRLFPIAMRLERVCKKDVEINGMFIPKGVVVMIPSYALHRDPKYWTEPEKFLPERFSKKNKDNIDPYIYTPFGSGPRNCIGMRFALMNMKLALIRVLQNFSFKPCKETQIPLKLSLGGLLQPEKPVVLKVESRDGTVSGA

[3] = biological target: T2, Voltage-gated inwardly rectifying potassium channel KCNH2 (Homo sapiens, UniProt Q12809); test: Inhibition of human ERG channel by planar technique
T2 sequence (Q12809 whole entry): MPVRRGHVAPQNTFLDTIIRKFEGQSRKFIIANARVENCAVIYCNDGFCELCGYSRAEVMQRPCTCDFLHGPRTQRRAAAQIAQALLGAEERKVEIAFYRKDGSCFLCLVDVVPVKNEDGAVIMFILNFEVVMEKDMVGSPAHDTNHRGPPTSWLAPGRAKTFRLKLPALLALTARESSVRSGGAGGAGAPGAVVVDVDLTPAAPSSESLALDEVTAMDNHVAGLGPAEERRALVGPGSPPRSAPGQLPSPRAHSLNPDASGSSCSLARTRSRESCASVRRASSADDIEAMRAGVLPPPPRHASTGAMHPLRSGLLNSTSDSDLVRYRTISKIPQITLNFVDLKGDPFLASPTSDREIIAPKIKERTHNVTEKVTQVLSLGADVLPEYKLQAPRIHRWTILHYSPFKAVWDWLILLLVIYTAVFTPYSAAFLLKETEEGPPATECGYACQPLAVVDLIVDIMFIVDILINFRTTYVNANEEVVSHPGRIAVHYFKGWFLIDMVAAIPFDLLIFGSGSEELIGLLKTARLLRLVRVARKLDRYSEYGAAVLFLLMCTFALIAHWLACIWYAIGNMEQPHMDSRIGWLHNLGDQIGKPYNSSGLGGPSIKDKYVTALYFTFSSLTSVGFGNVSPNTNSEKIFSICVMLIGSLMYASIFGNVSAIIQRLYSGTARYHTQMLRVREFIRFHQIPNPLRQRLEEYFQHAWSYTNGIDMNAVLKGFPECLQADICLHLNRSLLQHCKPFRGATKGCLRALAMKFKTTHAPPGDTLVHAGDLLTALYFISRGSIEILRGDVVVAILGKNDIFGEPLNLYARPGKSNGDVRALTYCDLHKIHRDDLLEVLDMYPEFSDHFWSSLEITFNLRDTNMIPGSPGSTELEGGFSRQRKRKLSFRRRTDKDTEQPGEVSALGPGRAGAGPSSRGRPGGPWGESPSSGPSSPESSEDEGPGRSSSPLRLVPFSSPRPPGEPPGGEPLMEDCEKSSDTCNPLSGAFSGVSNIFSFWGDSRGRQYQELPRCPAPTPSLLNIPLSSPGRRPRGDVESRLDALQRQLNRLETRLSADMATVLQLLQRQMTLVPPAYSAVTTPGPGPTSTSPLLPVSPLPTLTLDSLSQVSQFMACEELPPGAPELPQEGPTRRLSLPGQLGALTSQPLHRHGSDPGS

[4] = Oral bioavailability in rat at 3 mg/kg; type: ADME, organism-based; details: in vivo
How it was run: (§2)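 Rats were dosed orally at 3 mg/kg as a solution in 30% aqueous PEG-400.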

[5] = Protein binding in human plasma; type: ADME, cell-free; details: read-out: PPB (converted)
[6] = Protein binding in rat plasma; type: ADME, cell-free; details: read-out: PPB (converted)
[7] = biological target: T2, Voltage-gated inwardly rectifying potassium channel KCNH2; test: Inhibition of human ERG channel by QPatch technique
Cytochrome P450 2D6 = Cytochrome P450 2D6 (Homo sapiens, UniProt P10635); test: Inhibition of CYP2D6 (unknown origin); type: ADME
Sequence of Cytochrome P450 2D6 (P10635 whole entry): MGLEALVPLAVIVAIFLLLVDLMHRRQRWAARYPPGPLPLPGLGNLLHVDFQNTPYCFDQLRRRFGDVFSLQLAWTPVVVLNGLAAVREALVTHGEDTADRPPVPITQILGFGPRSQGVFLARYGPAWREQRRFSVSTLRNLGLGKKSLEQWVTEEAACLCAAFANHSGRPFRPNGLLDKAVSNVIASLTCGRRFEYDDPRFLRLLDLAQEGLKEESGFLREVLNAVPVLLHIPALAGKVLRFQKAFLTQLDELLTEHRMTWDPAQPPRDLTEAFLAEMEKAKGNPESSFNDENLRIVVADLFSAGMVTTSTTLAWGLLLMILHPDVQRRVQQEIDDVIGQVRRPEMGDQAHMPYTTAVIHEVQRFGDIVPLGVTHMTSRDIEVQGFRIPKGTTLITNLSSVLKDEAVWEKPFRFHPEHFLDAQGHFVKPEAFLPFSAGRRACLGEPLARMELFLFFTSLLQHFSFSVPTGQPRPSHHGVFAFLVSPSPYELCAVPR

[8] = Volume of distribution at steady state in iv dosed rat; type: ADME, organism-based; details: in vivo, read-out: Vdss
MDR1 (human) = test: Efflux ratio of permeability in MDCK cells over-expressing human Mdr1; type: ADME, cell-based, Canis lupus familiaris; details: dog
Hepatitis C virus [9] = test: Selectivity index, ratio of EC50 for HCV genotype 1a expressing NS5A Q30R mutant to EC50 for HCV genotype 1a expressing wild type NS5A; type: functional, Hepacivirus hominis, subtype 1a; how it was run: as §1
[10] = AUC (0 to 8 hrs) in rat at 3 mg/kg, po; type: ADME, organism-based; design: time < 8 hr, dose 3 mg/kg, route oral; details: plasma; how it was run: as §2
Hepatitis C virus [11] = test: Antiviral activity against Hepatitis C virus genotype 1a infected in W11.8 cells assessed as decrease in NS5A expression in replicon cell after 4 days by luminescence based ELISA; type: functional, Hepacivirus hominis; details: subtype 1a, W11.8, 96 h
[12] = Permeability from apical to basolateral layer in human Caco2 cells; type: ADME, cell-based; details: Caco-2, read-out: permeability
[13] = Metabolic stability in human hepatocytes assessed as compound remaining at 5 uM after 60 mins; type: ADME, cell-based, Hepatocyte; details: read-out: Stability
Cytochrome P450 2C9 = Cytochrome P450 2C9 (Homo sapiens, UniProt P11712); test: Inhibition of CYP2C9 (unknown origin); type: ADME
Sequence of Cytochrome P450 2C9 (P11712 whole entry): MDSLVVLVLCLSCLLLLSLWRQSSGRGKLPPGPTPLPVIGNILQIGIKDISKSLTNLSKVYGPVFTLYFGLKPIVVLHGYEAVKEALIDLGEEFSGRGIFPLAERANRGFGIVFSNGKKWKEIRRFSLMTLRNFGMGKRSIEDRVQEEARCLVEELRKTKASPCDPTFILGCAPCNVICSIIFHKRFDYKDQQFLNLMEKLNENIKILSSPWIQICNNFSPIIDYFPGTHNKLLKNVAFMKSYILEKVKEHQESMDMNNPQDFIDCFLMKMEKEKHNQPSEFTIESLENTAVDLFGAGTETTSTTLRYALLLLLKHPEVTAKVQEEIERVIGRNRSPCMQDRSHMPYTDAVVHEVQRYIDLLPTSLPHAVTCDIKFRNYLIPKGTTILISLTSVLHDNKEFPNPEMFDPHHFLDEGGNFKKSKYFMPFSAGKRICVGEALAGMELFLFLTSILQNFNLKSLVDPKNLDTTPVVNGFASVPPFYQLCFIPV

[14] = Cmax in rat at 3 mg/kg, po; type: ADME, organism-based; design: dose 3 mg/kg, route oral; details: in vivo; how it was run: as §2
[15] = Clearance in iv dosed rat; type: ADME, organism-based; details: in vivo
[16] = Cytotoxicity against human Huh7ET cells by [3H]-thymidine incorporation assay; type: cell-based; details: Huh7ET cells (Huh-7)
How it was run: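 Huh-7 ET cells were exposed to 12 test-compound concentrations, each in duplicate. Viability was read by [3H]-thymidine incorporation and CC50 was derived from the curve. A run was accepted only when the positive-control CC50 fell within 40% of its mean value.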

[17] = Half life in rat at 3 mg/kg, po; type: ADME, organism-based; design: dose 3 mg/kg, route oral; details: in vivo; how it was run: as §2
[18] = Metabolic stability in rat hepatocytes assessed as compound remaining at 5 uM after 60 mins; type: ADME, cell-based, Hepatocyte; details: read-out: Stability
Hepatitis C virus [19] = test: Antiviral activity against Hepatitis C virus genotype 1b infected in human Huh-5.2 cells assessed as decrease in HCV replicon RNA replication after 4 days by luciferase assay; type: functional, cell-based, Hepacivirus hominis; details: Huh-5-2, 96 h
Hepatitis C virus [20] = test: Selectivity index, ratio of EC50 for HCV genotype 1b expressing NS5A Y93H mutant to EC50 for HCV genotype 1b expressing wild type NS5A; type: functional, Hepacivirus hominis; how it was run: as §1
Cytochrome P450 2C19 = Cytochrome P450 2C19 (Homo sapiens, UniProt P33261); test: Inhibition of CYP2C19 (unknown origin); type: ADME
Sequence of Cytochrome P450 2C19 (P33261 whole entry): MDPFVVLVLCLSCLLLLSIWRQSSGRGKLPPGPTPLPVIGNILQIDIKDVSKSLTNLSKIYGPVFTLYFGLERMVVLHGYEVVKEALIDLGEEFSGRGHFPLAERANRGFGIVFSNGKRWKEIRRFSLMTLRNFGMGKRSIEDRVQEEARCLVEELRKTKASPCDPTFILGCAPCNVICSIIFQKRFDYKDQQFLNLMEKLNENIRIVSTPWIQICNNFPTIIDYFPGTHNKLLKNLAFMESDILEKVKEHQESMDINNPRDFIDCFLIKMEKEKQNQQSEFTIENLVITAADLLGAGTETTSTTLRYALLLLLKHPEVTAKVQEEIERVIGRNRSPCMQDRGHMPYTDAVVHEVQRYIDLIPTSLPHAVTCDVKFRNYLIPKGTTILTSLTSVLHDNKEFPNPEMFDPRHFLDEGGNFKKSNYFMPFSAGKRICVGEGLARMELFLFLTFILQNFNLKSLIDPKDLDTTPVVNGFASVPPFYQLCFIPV

Hepatitis C virus [21] = test: Selectivity index, ratio of EC50 for HCV genotype 1a expressing NS5A M28T mutant to EC50 for HCV genotype 1a expressing wild type NS5A; type: functional, Hepacivirus hominis, subtype 1a; how it was run: as §1

In the case of `COC(=O)N[C@H](C(=O)N1C[C@@H](C)C[C@H]1c1nc(-c2ccc(-c3ccc(-c4ccc5[nH]c([C@@H]6C[C@H](C)CN6C(=O)[C@@H](NC(=O)OC)C(C)C)nc5c4)cc3)cc2)c[nH]1)C(C)C`, the Selectivity ratio (Hepatitis C virus [1]) is reported as 8000, the IC50 (Cytochrome P450 1A2) is reported as > 30 µM and the half-life [2] is reported as 2 h. For the same compound, the IC50 (Cytochrome P450 3A4) was > 30 µM, the IC50 [3] was > 30 µM and the bioavailability [4] was 26%. For the same compound, the fraction unbound [5] was 0.014, the fraction unbound [6] was 0.083 and the IC50 [7] was > 30 µM. For the same compound, the IC50 (Cytochrome P450 2D6) was > 30 µM, the Vd [8] was 1.4 L/kg and the efflux ratio (MDR1 (human)) was 1.8. The Selectivity ratio (Hepatitis C virus [9]) was 42, the AUC(0-t) at 8 h [10] was 2080 ng·h/mL and the EC50 (Hepatitis C virus [11]) was 4 pM. The Papp A→B [12] was 4.1 ×10⁻⁶ cm/s, the remaining at 1 h, 5 µM [13] was > 90% and the IC50 (Cytochrome P450 2C9) was > 30 µM. For the same compound, the Cmax [14] was 0.03 ng/mL, the clearance [15] was 9 mL/min/kg and the CC50 [16] was > 20 µM. The half-life [17] was 3.5 h, the remaining at 1 h, 5 µM [18] was > 90% and the EC50 (Hepatitis C virus [19]) was 5 pM. The Selectivity ratio (Hepatitis C virus [20]) was 100, the IC50 (Cytochrome P450 2C19) was > 30 µM and the Selectivity ratio (Hepatitis C virus [21]) was 55.
